Measured values: ChEMBL document CHEMBL4270616, “Asymmetrical meta-methoxylated diarylpentanoids: Rational design, synthesis and anti-cancer evaluation in-vitro” (Eur J Med Chem, 2018)

Experiments:
HT-1080 [1] = assay: Cytotoxicity against human HT1080 cells assessed as inhibition of cell proliferation at 20 uM after 72 hrs by MTT assay relative to control; assay type: functional; conditions: HT-1080, 72 h
Procedure, shortened: (§1)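 Single-concentration screen at 20 μM with 72 h exposure in DMEM with 10% FBS, final DMSO 0.1%. Read-out was MTT (5 mg/mL, 4 h, 37°C), DMSO solubilisation and absorbance at 570 nm, expressed as percent inhibition. Lines reaching a threshold percentage went on to IC50 determination.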

MCF7 [2] = assay: Cytotoxicity against human MCF7 cells assessed as inhibition of cell proliferation at 20 uM after 72 hrs by MTT assay relative to control; assay type: functional; conditions: MCF7, 72 h; procedure, shortened: as §1
NHDF = assay: Cytotoxicity against NHDF after 72 hrs by MTT assay; assay type: cell-based; conditions: Homo sapiens
Procedure, shortened: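 NHDF grown in DMEM with 5% FBS at 37°C, 5% CO2. Seeded at 1500-5000 cells/well, 24 h, then compound added in DMSO-containing medium (final DMSO 0.1%) for 72 h. MTT (5 mg/mL in medium) added for 4 h at 37°C, formazan dissolved in DMSO, absorbance read at 570 nm.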

A549 [3] = assay: Cytotoxicity against human A549 cells after 72 hrs by MTT assay; assay type: functional, cell-based; conditions: A549, 72 h
Procedure, shortened: (§2)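 Tumour lines kept in DMEM with 10% FBS and 1% penicillin/streptomycin at 37°C, 5% CO2. Seeded at 1500-5000 cells/well by doubling time and size, 24 h, then compound in DMSO-containing medium (final DMSO 0.1%) for 72 h. MTT (5 mg/mL) 4 h at 37°C, DMSO solubilisation, absorbance at 570 nm.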

[4] = Cytotoxicity against human EJ28 cells after 72 hrs by MTT assay; assay type: functional, cell-based; conditions: EJ-28, 72 h; procedure, shortened: as §2
HT-1080 [5] = assay: Cytotoxicity against human HT1080 cells after 72 hrs by MTT assay; assay type: functional, cell-based; conditions: HT-1080, 72 h; procedure, shortened: as §2
SW-620 [6] = assay: Cytotoxicity against human SW620 cells assessed as inhibition of cell proliferation at 20 uM after 72 hrs by MTT assay relative to control; assay type: functional; conditions: SW-620, 72 h; procedure, shortened: as §1
A549 [7] = assay: Cytotoxicity against human A549 cells assessed as inhibition of cell proliferation at 20 uM after 72 hrs by MTT assay relative to control; assay type: functional; conditions: A549, 72 h; procedure, shortened: as §1
SW-620 [8] = assay: Cytotoxicity against human SW620 cells after 72 hrs by MTT assay; assay type: functional, cell-based; conditions: SW-620, 72 h; procedure, shortened: as §2
MCF7 [9] = assay: Cytotoxicity against human MCF7 cells after 72 hrs by MTT assay; assay type: functional, cell-based; conditions: MCF7, 72 h; procedure, shortened: as §2
[10] = Cytotoxicity against human EJ28 cells assessed as inhibition of cell proliferation at 20 uM after 72 hrs by MTT assay relative to control; assay type: functional; conditions: EJ-28, 72 h; procedure, shortened: as §1

Compound	inhibition at 20 µM (HT-1080 [1]) [%]	inhibition at 20 µM (MCF7 [2]) [%]	IC50 (NHDF) [µM]	IC50 (A549 [3]) [µM]	IC50 [4] [µM]	IC50 (HT-1080 [5]) [µM]	inhibition at 20 µM (SW-620 [6]) [%]	inhibition at 20 µM (A549 [7]) [%]	IC50 (SW-620 [8]) [µM]	IC50 (MCF7 [9]) [µM]	inhibition at 20 µM [10] [%]
COc1cccc(/C=C2\CCC/C(=C\c3cc(OC)c(OC)c(OC)c3)C2=O)c1OC	> 50	> 50	7.9	5.9	2.4	2.3	> 50	> 50	2.5	1.4	> 50
COc1cccc(/C=C2\CCC/C(=C\c3ccc(Cl)cc3)C2=O)c1OC	> 50	> 50	18.6	> 20	11	11.1	> 50	> 50	11.1	10.3	> 50
COc1ccc(/C=C2\CCC/C(=C\c3ccc(OC)c(OC)c3)C2=O)cc1	> 50	> 50	30.9	> 20	8.4	7.2	> 50	> 50	6.6	7.8	> 50
COc1ccc(/C=C2\CCC/C(=C\c3ccccc3Cl)C2=O)cc1OC	> 50	> 50	21.6	> 20	6.9	6.8	> 50	> 50	7.1	10.4	> 50
COc1ccc(/C=C2\CCC/C(=C\c3cccc(OC)c3OC)C2=O)cc1OC	> 50	> 50	14.9	14.4	6.6	6.4	> 50	> 50	6.4	6.5	> 50
COc1cccc(/C=C2\CCC/C(=C\c3cccc(Cl)c3)C2=O)c1OC	> 50	> 50	21.4	> 20	11.3	10.3	> 50	> 50	9.1	12	> 50
COc1cccc(/C=C2\CCC/C(=C\c3cccc(Br)c3)C2=O)c1OC	> 50	> 50	23.9	> 20	12.1	12.2	> 50	> 50	8.8	11.7	> 50
COc1ccc(/C=C2\CCC/C(=C\c3ccc(Cl)c(Cl)c3)C2=O)cc1OC	> 50	> 50	10.1	6.9	3.4	3.1	> 50	> 50	4	4.4	> 50
COc1cc(/C=C2\CCC/C(=C\c3ccc(OC)c(OC)c3)C2=O)ccc1O	> 50	> 50	13.7	10.3	4.6	4.6	> 50	> 50	4.5	7.9	> 50
COc1ccc(/C=C2\CCC/C(=C\c3ccc(OC)c(OC)c3)C2=O)cc1OC	> 50	> 50	9.7	8.5	3.5	3	> 50	> 50	4.5	13.5	> 50
COc1ccccc1/C=C1\CCC/C(=C\c2ccc(OC)c(OC)c2)C1=O	> 50	> 50	18.1	> 20	8.1	8.1	> 50	> 50	7.8	8	> 50
COc1cccc(/C=C2\CCC/C(=C\c3ccc(Cl)cc3Cl)C2=O)c1OC	> 50	> 50	49.2	> 20	> 20	> 20	> 50	> 50	16.3	> 20	> 50
COc1ccc(/C=C2\CCC/C(=C\c3cccc(Br)c3)C2=O)cc1OC	> 50	> 50	12.4	12.8	4.9	5.2	> 50	> 50	4.2	5.3	> 50
COc1ccc(/C=C2\CCC/C(=C\c3ccc(O)c(O)c3)C2=O)cc1OC	> 50	> 50	25.2	> 20	12.1	4.2	> 50	> 50	10.5	14.4	> 50
COc1ccc(/C=C2\CCC/C(=C\c3ccc(O)cc3)C2=O)cc1OC	> 50	> 50	26.1	> 20	16.6	16.8	> 50	> 50	7.7	17	> 50
COc1ccc(/C=C2\CCC/C(=C\c3ccc(Cl)cc3)C2=O)cc1OC	> 50	> 50	11.2	10.1	5.7	4.8	> 50	> 50	5.9	6.3	> 50
COc1cc(/C=C/C(=O)CC(=O)/C=C/c2ccc(O)c(OC)c2)ccc1O [CURCUMIN]			24.1	17.9	10.5	13.1			14	9.8	
